How the values were obtained:
[1] = Lipophilicity, log D of the compound at pH 7.4; type: physicochemical; conditions: buffer
[2] = molecular target: Voltage-gated inwardly rectifying potassium channel KCNH2 (Homo sapiens, UniProt Q12809); experiment: Inhibition of human ERG channel expressed in CHO cells by patch clamp assay
[3] = Dissociation constant, pKa of the compound; type: physicochemical
[4] = Intrinsic clearance in human liver microsomes at 1 mg/ml; type: ADME, Microsome; conditions: read-out: CLH
Procedure, shortened: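 Compound incubated 45 min at 37 °C with human liver microsomes at 1 mg/mL. CLint is taken from the rate of parent disappearance.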

Cytochrome P450 3A4 [5] = molecular target: T1, Cytochrome P450 3A4 (Homo sapiens, UniProt P08684); experiment: Inhibition of human recombinant CYP3A4 coexpressed in Escherichia coli; type: ADME
Procedure, shortened: (§1)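 Human recombinant cytochrome P450s at 37 °C. Read-out is inhibition of metabolic degradation of each isoform's substrate. Percent inhibition is measured at five test concentrations and converted to IC50.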

Cytochrome P450 2D6 [6] = molecular target: T2, Cytochrome P450 2D6 (Homo sapiens, UniProt P10635); experiment: Inhibition of human recombinant CYP2D6 coexpressed in Escherichia coli; type: ADME; procedure, shortened: as §1
Cytochrome P450 2C8 [7] = molecular target: T3, Cytochrome P450 2C8 (Homo sapiens, UniProt P10632); experiment: Inhibition of human recombinant CYP2C8 coexpressed in Escherichia coli; type: ADME; procedure, shortened: as §1
T3 sequence (P10632 whole entry): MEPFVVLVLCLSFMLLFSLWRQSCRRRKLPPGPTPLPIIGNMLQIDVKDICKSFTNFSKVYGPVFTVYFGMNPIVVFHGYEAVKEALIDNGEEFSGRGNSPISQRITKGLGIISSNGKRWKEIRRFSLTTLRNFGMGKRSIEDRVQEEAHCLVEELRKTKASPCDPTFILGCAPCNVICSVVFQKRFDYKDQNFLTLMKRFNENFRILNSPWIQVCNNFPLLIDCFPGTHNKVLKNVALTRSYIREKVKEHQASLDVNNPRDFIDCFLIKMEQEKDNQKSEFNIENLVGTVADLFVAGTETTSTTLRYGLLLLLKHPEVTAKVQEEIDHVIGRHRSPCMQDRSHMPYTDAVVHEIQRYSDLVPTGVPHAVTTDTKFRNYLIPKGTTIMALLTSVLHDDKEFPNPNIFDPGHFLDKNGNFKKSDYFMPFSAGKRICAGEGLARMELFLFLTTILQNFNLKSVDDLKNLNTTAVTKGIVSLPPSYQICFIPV

Cytochrome P450 2C9 [8] = molecular target: T4, Cytochrome P450 2C9 (Homo sapiens, UniProt P11712); experiment: Inhibition of human recombinant CYP2C9 coexpressed in Escherichia coli; type: ADME; procedure, shortened: as §1
Cytochrome P450 2C19 [9] = molecular target: T5, Cytochrome P450 2C19 (Homo sapiens, UniProt P33261); experiment: Inhibition of human recombinant CYP2C19 coexpressed in Escherichia coli; type: ADME; procedure, shortened: as §1
Cytochrome P450 1A2 [10] = molecular target: T6, Cytochrome P450 1A2 (Homo sapiens, UniProt P05177); experiment: Inhibition of human recombinant CYP1A2 coexpressed in Escherichia coli using phenacetin as probe; type: ADME; procedure, shortened: as §1
T6 sequence (P05177 whole entry): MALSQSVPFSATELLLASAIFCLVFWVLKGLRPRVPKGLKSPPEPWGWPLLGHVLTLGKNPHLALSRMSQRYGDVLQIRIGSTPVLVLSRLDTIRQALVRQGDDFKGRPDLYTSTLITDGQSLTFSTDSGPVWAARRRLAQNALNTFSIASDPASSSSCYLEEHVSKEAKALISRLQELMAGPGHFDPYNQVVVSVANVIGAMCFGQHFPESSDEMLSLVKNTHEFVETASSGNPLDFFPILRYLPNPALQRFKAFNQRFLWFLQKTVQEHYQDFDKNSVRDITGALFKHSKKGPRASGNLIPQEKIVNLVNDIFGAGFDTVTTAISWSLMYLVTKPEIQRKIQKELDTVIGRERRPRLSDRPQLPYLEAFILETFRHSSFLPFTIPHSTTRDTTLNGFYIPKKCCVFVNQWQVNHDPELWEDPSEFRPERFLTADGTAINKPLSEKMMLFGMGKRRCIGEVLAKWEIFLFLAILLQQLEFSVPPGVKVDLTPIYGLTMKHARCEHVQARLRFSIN

CYP3A4 = CYP3A4 (Homo sapiens, UniProt P08684); experiment: Time dependent inhibition of human recombinant CYP3A4 coexpressed in Escherichia coli at 50 uM using midazolam as probe; type: ADME
Procedure, shortened: (§2)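 Time-dependent inhibition of human recombinant P450s. Compound is preincubated 30 min at 37 °C with and without NADPH, then percent inhibition is read. Run at 10 and 50 μM, with the 50 μM value reported.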

CYP2D6 = CYP2D6 (Homo sapiens, UniProt P10635); experiment: Time dependent inhibition of human recombinant CYP2D6 coexpressed in Escherichia coli at 50 uM using bufuralol as probe; type: ADME; procedure, shortened: as §2
CYP2C8 = molecular target: T7, CYP2C8 (Homo sapiens, UniProt P10632); experiment: Time dependent inhibition of human recombinant CYP2C8 coexpressed in Escherichia coli at 50 uM using amodiaquine as probe; type: ADME; procedure, shortened: as §2
T7 sequence (P10632 whole entry): T3 sequence (P10632 whole entry)

CYP2C9 = CYP2C9 (Homo sapiens, UniProt P11712); experiment: Time dependent inhibition of human recombinant CYP2C9 coexpressed in Escherichia coli at 50 uM using diclofenac as probe; type: ADME; procedure, shortened: as §2
CYP2C19 = CYP2C19 (Homo sapiens, UniProt P33261); experiment: Time dependent inhibition of human recombinant CYP2C19 coexpressed in Escherichia coli at 50 uM using mephenytoin as probe; type: ADME; procedure, shortened: as §2
CYP1A2 = molecular target: T8, CYP1A2 (Homo sapiens, UniProt P05177); experiment: Time dependent inhibition of human recombinant CYP1A2 coexpressed in Escherichia coli at 50 uM using phenacetin as probe; type: ADME; procedure, shortened: as §2
T8 sequence (P05177 whole entry): T6 sequence (P05177 whole entry)

Cytochrome P450 3A4 [11] = molecular target: T1, Cytochrome P450 3A4; experiment: Activity of human recombinant CYP3A4 assessed as enzyme contribution towards compound metabolism at 37 degC; type: ADME; set-up: concentration or dose not given beside the values
Procedure, shortened: (§3)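 CYP reaction phenotyping with human recombinant P450 isoforms at 37 °C. Each isoform's share of compound metabolism is given as percent contribution relative to the other isoforms in the test.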

Cytochrome P450 2D6 [12] = molecular target: T2, Cytochrome P450 2D6; experiment: Activity of human recombinant CYP2D6 assessed as enzyme contribution towards compound metabolism at 37 degC; type: ADME; procedure, shortened: as §3
Cytochrome P450 1A2 [13] = molecular target: T6, Cytochrome P450 1A2; experiment: Activity of human recombinant CYP1A2 assessed as enzyme contribution towards compound metabolism at 37 degC; type: ADME; procedure, shortened: as §3
Cytochrome P450 2C9 [14] = molecular target: T4, Cytochrome P450 2C9; experiment: Activity of human recombinant CYP2C9 assessed as enzyme contribution towards compound metabolism at 37 degC; type: ADME; procedure, shortened: as §3
Cytochrome P450 2C19 [15] = molecular target: T5, Cytochrome P450 2C19; experiment: Activity of human recombinant CYP2C19 assessed as enzyme contribution towards compound metabolism at 37 degC; type: ADME; procedure, shortened: as §3
Cytochrome P450 2C8 [16] = molecular target: T3, Cytochrome P450 2C8; experiment: Activity of human recombinant CYP2C8 assessed as enzyme contribution towards compound metabolism at 37 degC; type: ADME; procedure, shortened: as §3

Sequence of Voltage-gated inwardly rectifying potassium channel KCNH2 (Q12809 whole entry): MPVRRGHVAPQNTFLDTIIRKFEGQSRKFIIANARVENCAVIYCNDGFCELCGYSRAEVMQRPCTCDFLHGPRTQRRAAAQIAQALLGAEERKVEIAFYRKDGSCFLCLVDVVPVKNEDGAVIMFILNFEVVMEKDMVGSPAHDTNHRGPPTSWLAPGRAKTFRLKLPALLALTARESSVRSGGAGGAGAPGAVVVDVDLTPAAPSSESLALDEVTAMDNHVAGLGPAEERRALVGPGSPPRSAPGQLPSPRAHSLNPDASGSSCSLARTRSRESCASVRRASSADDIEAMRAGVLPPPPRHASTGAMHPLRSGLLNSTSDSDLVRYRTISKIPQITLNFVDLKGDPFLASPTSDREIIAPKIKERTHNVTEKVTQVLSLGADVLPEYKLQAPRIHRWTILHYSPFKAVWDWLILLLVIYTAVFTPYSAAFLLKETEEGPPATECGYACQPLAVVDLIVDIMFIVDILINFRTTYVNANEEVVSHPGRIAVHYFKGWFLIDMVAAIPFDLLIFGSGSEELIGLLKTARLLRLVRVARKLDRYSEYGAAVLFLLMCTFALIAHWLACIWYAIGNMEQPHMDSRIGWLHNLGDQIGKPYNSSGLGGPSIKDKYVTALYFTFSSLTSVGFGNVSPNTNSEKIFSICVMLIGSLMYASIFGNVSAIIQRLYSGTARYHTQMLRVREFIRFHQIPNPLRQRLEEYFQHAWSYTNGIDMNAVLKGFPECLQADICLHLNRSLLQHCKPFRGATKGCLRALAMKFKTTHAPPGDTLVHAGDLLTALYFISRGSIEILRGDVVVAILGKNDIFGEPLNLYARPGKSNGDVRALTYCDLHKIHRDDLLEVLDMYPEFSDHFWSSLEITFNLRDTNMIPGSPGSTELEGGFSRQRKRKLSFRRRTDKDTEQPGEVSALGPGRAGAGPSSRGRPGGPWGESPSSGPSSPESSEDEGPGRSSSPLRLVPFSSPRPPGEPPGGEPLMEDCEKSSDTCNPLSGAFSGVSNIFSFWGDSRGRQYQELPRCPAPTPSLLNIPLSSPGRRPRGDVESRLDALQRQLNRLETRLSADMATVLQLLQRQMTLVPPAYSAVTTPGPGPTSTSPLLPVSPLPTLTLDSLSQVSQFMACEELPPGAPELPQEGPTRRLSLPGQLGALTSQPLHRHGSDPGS
T1 sequence (P08684 whole entry, canonical isoform): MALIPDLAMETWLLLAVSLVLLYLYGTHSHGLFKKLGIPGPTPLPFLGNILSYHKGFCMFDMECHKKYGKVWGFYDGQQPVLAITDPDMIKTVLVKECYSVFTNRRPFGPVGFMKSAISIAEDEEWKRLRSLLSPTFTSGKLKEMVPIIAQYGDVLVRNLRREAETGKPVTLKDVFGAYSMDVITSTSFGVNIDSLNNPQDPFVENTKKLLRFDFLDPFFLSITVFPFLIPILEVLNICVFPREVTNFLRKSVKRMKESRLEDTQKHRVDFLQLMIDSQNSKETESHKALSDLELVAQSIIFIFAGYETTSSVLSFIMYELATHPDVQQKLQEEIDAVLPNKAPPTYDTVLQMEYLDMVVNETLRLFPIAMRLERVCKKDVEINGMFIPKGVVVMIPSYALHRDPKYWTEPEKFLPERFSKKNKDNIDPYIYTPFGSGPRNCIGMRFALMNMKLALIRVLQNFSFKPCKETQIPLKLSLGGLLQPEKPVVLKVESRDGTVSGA
Sequence of CYP3A4 (P08684 whole entry): as the sequence (P08684 whole entry, canonical isoform) above
T4 sequence (P11712 whole entry): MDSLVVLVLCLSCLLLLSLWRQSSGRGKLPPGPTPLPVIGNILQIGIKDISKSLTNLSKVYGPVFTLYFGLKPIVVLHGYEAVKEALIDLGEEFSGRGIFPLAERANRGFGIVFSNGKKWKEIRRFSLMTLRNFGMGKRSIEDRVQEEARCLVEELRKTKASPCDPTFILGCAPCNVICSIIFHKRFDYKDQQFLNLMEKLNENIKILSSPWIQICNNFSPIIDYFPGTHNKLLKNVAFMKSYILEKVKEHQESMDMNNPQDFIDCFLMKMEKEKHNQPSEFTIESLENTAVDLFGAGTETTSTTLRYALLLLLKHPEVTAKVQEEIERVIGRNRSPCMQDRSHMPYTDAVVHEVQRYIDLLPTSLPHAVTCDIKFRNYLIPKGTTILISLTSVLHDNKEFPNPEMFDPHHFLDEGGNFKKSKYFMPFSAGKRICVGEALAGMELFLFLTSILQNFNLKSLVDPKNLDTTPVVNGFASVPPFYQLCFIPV
Sequence of CYP2C9 (P11712 whole entry): as above
T5 sequence (P33261 whole entry): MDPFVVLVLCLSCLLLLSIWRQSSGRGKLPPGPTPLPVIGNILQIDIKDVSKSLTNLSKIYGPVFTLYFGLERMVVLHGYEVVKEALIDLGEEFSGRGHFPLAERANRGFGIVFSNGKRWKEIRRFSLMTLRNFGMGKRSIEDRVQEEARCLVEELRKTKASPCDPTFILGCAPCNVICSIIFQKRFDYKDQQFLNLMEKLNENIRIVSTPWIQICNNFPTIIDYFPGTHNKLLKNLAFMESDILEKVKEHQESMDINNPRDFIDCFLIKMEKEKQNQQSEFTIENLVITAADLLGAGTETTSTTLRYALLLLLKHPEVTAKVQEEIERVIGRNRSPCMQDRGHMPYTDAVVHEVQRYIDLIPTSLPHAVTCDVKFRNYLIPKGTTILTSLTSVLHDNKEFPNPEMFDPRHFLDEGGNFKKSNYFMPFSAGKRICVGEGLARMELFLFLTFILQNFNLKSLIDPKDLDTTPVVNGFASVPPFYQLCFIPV
Sequence of CYP2C19 (P33261 whole entry): as above
Sequence of CYP2D6 (P10635 whole entry): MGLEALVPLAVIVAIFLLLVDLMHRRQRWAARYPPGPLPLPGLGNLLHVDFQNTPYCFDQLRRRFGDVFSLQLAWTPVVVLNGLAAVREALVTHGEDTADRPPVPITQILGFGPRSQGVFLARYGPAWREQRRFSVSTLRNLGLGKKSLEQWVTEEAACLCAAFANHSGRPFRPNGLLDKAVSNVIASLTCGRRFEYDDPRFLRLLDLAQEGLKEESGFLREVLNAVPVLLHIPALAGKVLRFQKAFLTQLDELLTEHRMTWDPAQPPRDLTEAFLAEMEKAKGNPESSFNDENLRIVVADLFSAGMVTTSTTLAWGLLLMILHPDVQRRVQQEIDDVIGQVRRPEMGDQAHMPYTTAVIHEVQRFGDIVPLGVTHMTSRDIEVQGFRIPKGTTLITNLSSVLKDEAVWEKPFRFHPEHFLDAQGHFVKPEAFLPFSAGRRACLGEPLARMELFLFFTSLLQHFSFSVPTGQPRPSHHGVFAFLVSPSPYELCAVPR
T2 sequence (P10635 whole entry): as above

SMILES	logD [1]	pKa [3]	microsomal CLint [4]	IC50 (Cytochrome P450 3A4 [5])	IC50 (Cytochrome P450 2D6 [6])	IC50 (Cytochrome P450 2C8 [7])	IC50 (Cytochrome P450 2C19 [9])	IC50 (Cytochrome P450 1A2 [10])	inhibition at 50 µM (CYP3A4)	inhibition at 50 µM (CYP2D6)	inhibition at 50 µM (CYP2C8)	inhibition at 50 µM (CYP2C9)	inhibition at 50 µM (CYP2C19)	inhibition at 50 µM (CYP1A2)	Activity (Cytochrome P450 3A4 [11])	Activity (Cytochrome P450 2D6 [12])	Activity (Cytochrome P450 1A2 [13])	CYP isoform contribution to compound metabolism (Cytochrome P450 2C9 [14])	Activity (Cytochrome P450 2C19 [15])	Activity (Cytochrome P450 2C8 [16])	other results
C[C@@H](Oc1nnc(-c2ccncc2)n1C)c1nnc(-c2cccc(Cl)c2)o1	2.3	3.7																			IC50 [2]: 21.5 µM
CN(Cc1nc2ccccc2c(=O)[nH]1)Cc1nc(-c2ccccc2)no1	3.1	2.1																			
c1cc(-c2nnc(C3CCCCC3)o2)ccn1			17 µL/min/mg	> 20 µM	> 20 µM	> 20 µM	1.3 µM	> 20 µM	< 7%	< 11%	< 14%	< 19%	13%	< 10%	11.7%	1.1%	68.5%	2.4%	14.8%	1.5%	IC50 (Cytochrome P450 2C9 [8]): > 20 µM
C[C@@H](Oc1nnc(-c2ccncc2)n1C)c1noc(-c2cccc(Cl)c2)n1	3	3.4																			IC50 [2]: 11.6 µM
c1ccc(-c2noc(CN3CCN(Cc4nc5ccccc5s4)CC3)n2)cc1	5.3	4.4																			IC50 [2]: 13 µM
c1ccc(CN2CCN(Cc3nc(-c4ccccc4)no3)CC2)cc1	5.1	6.7	9 µL/min/mg	> 20 µM	10.2 µM	> 20 µM	> 20 µM	> 20 µM	9%	< 9%	< 13%	< 19%	< 12%	< 7%	92.1%	2.3%	1.5%	1%	2.2%	0.9%	
CN(Cc1nc2ccccc2c(=O)[nH]1)Cc1nnc(-c2ccccc2)o1	2	2.3																			IC50 [2]: > 33 µM
O=C(NC1CCCCC1)c1nc(CS(=O)(=O)c2ccccc2)no1			50 µL/min/mg	> 20 µM	> 20 µM	> 20 µM	> 20 µM	> 20 µM	< 7%	< 9%	< 13%	< 19%	< 19%	< 7%	91.5%	0.1%	0.2%	0.3%	7.9%	0%	IC50 (Cytochrome P450 2C9 [8]): > 20 µM
Clc1cc(-c2nnc(CSc3nnc(-c4ccncc4)n3C3CC3)o2)ccn1			8 µL/min/mg	> 20 µM	> 20 µM	> 20 µM	> 20 µM	> 20 µM	< 7%	< 11%	< 14%	< 19%	< 12%	< 10%	100%	0%	0%	0%	0%	0%	IC50 (Cytochrome P450 2C9 [8]): > 20 µM
CCOC(=O)N1CCN(Cc2nc(-c3cccc(Cl)c3)no2)CC1	4.8	3.4																			
O=C(NCc1ccncc1)c1nc(CS(=O)(=O)c2ccccc2)no1			93 µL/min/mg	14.6 µM	9.4 µM	> 20 µM	1.3 µM	> 20 µM	42%	< 11%	< 14%	< 19%	< 12%	< 10%	99.8%	0.1%	0%	0.1%	0.1%	0%	IC50 (Cytochrome P450 2C9 [8]): 2.2 µM
O=C(NCc1ccncc1)c1nnc(CS(=O)(=O)c2ccccc2)o1			< 5 µL/min/mg	> 20 µM	5.7 µM	> 20 µM	9.8 µM	> 20 µM	< 7%	< 11%	< 14%	< 19%	< 12%	< 10%	0%	100%	0%	0%	0%	0%	IC50 (Cytochrome P450 2C9 [8]): 1.7 µM
Clc1cc(-c2nc(CSc3nnc(-c4ccncc4)n3C3CC3)no2)ccn1			> 300 µL/min/mg	14.2 µM	> 20 µM	> 20 µM	> 20 µM	> 20 µM	30%	< 11%	< 14%	< 19%	< 12%	< 10%	99.5%	0%	0.2%	0%	0.1%	0.2%	IC50 (Cytochrome P450 2C9 [8]): > 20 µM
c1cc(-c2noc(C3CCCCC3)n2)ccn1			83 µL/min/mg	10.2 µM	10 µM	> 20 µM	1.2 µM	2.4 µM	< 7%	< 9%	< 13%	< 19%	< 12%	< 7%	17.7%	8.6%	29.5%	4.7%	38%	1.5%	IC50 (Cytochrome P450 2C9 [8]): 17.6 µM
O=C(NC1CCCCC1)c1nnc(CS(=O)(=O)c2ccccc2)o1			< 5 µL/min/mg	> 20 µM	> 20 µM	> 20 µM	> 20 µM	> 20 µM	< 7%	< 9%	< 13%	< 19%	< 12%	< 7%	52.2%	2.4%	0%	0%	45.4%	0%	IC50 (Cytochrome P450 2C9 [8]): > 20 µM
CCOC(=O)N1CCN(Cc2nnc(-c3cc(Cl)ccc3F)o2)CC1	3.2	3.5																			
CCOC(=O)N1CCN(Cc2nnc(-c3cccc(Cl)c3)o2)CC1	3.3	3.5																			

Source: ChEMBL document CHEMBL2069246, “Oxadiazoles in medicinal chemistry” (J Med Chem, 2012)
